# TAAR1 ag: human TAAR1 agonism; AID 624467; CHO RD-HGA16 TAAR1, Fluo-8 calcium fluorescence; vehicle wells 0%, saturating PEA agonist 100%; activation, % at 3 µM; hit rate 0.99% among 360,000; Q96RJ0;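 active = activation above the mean activation of all test compounds in the run plus 3 SD, cut at about 38% in these data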
#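 Assay system – CHO-derived RD-HGA16 cells with stable Gα16 and human TAAR1 · Compound dosing – one-point dosing at 3 µM (nominal) · Incubation – 17-24 h seeding, 75 min 37 °C dye, 30 min RT · Measured by – kinetic Fluo-8 calcium fluorescence · Control set – DMSO vehicle as 0%, PEA at EC100 as 100% · Repeats – single well for each compound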
# OX1R antag-1: OX1R (human) antagonism; O43613; OX1R-expressing cells, FRET antagonist read-out; inhibition, % at 6.6 µM; hit rate 1.8% among 330,000; AID 485270; in the data active = inhibition mostly above about 38%, no sharp cut-off; inactive = mostly below about 40%;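 note: 0% = agonist challenge alone and 100% = reference antagonist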
# Target sequence (O43613 whole entry, looked up): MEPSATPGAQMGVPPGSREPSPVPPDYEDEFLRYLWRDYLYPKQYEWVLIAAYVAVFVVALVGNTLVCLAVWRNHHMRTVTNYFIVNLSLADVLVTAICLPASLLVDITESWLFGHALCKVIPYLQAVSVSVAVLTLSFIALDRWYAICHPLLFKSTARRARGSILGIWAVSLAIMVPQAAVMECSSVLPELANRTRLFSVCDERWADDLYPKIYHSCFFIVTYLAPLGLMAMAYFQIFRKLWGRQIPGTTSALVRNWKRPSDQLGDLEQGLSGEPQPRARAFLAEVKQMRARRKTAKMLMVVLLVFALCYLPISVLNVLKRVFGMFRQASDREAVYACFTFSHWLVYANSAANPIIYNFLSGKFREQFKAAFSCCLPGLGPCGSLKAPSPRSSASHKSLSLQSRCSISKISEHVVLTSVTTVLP
# CHO parental Ca: signal in parental CHO cells, OX1R antagonist counter-screen; parental CHO-K1, ATP-induced calcium, Fluo-8 fluorescence; hit rate 0.63% among 330,000; inhibition, % at 5.6 µM;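 active = inhibition above that plate's mean sample inhibition plus 3 SD, cut at about 26% in these data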;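 note: 0% = ATP-challenged DMSO wells and 100% = DMSO wells without ATP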
#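 Assay system – parental CHO cells · Reagent – ATP stimulus · Detection – intracellular calcium via Fluo-8 no-wash fluorescent dye · Evaluation – percent inhibition of ATP-evoked calcium rise, normalized to controls · Controls – ATP wells versus no-ATP DMSO wells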
# TAAR1 antag: human TAAR1 antagonism; hit rate 1.5% among 360,000; CHO RD-HGA16 TAAR1, Fluo-8 calcium fluorescence, antagonist; AID 624466; inhibition, % at 3 µM;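 active = inhibition above a per-plate cutoff, the mean inhibition of test compounds on that plate plus 3 SD, cut at about 49% in these data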;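 note: 0% = DMSO plus EC80 beta-PEA response and 100% = DMSO alone without agonist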
#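 Material: RD-HGA16 CHO cells with stable hTAAR1 and Gα16; Dosing: single nominal final test compound concentration of 3 µM; Schedule: seeding 17-24 h prior, 75-min 37 °C, 30-min RT dye loading; Detection: kinetic Fluo-8 calcium fluorescence measurement; Measure: % inhibition from peak post-agonist over basal fluorescence ratio; Benchmarks: vehicle and agonist controls.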
# OX1R antag-2: human HCRTR1 antagonism; AID 434989; CHO/OX1R cells, Fluo-8 calcium fluorescence, orexin A; O43613; hit rate 0.43% among 330,000; inhibition, % at 5 µM;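 active = inhibition above its plate's threshold, mean inhibition of all tested compounds on the plate plus 3 SD, cut at about 37% in these data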;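 note: 0% = orexin A challenge wells and 100% = SB-334867-A antagonist wells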
# GPR7 antag: blocks human GPR7 receptor signaling. GPR7-expressing cells, fluorescence antagonist assay. hit rate 1.1% among 290,000. P48145. inhibition, % at 4.4 µM; in the data active = inhibition above about 16%, passing the limit was not always enough;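 note: cells stimulated with the agonist NPW; 0% = agonist with vehicle and 100% = vehicle without agonist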
# * marks the source's active call; other numbers are inactive results; nt = no result given. Only some compounds are listed: those with a hit (about 4.6% of all), similar ones and a draw of the others.
SMILES,TAAR1 ag,OX1R antag-1,CHO parental Ca,TAAR1 antag,OX1R antag-2,GPR7 antag
COCCNc1nc(-c2cc(C)c(C)cc2C)cs1,10,13,-15,-13,-27,-4
CCCn1c(O)c(N=NC(=O)c2ccco2)c2ccccc21,8,36,-27,7,-43,-7
COc1cc(/C=C/C(=O)NC(=O)c2ccccc2O)ccc1O,2,67*,-15,-36,-16,-25
Cc1ccc(NNC(=O)c2cc(C(C)(C)C)nn2Cc2ccccc2)cc1,-3,12,-13,-22,-19,-10
CC(=O)N1CCN(C2=NC(=O)/C(=C\c3cccs3)S2)CC1,4,41*,-5,9,1,0
CCCCOC(=O)CCn1c(=S)oc2ccccc21,44*,6,-7,25,-42,-1
Cc1c(C=NCCOCc2ccccc2)cnn1C,42*,15,-14,25,-67,-1
Cc1ccc(C(C)C)c(OCCN)c1,38*,0,-6,-2,-1,0
O=C(CSc1cccc[n+]1[O-])Nc1ccc(Cl)cc1F,2,-1,4,-15,-24,nt
COc1ccccc1-c1c(C)nn2c(N3CCN(c4ccccc4OC)CC3)cc(C)nc12,-1,6,-9,-1,-16,-11
CCN(CC(=O)NC1CCS(=O)(=O)C1)C(=O)c1cc(OC)c(OC)c(OC)c1 (stereo unspecified),10,6,4,-14,-3,nt
O=C(NCCc1ccccc1)c1noc2c1CCc1ccccc1-2,31,29,-18,67*,-24,-7
C/C(=N\NC(=O)Cc1ccc(Cl)c(Cl)c1)c1cccnc1,1,nt,nt,-16,nt,2
O=C(Nc1ccccc1C(=O)N1CCCC1)C1COc2ccccc2O1 (stereo unspecified),2,10,-13,-1,-9,1
CCC(=O)NC(=S)Nc1ccc(NC(=O)c2ccc(OC)cc2)cc1,9,15,6,-5,5,-10
Cc1cc(C)n2nc(SC3CCCCN(C(=O)c4ccc(F)cc4)C3=O)nc2n1 (stereo unspecified),3,14,-13,-11,-20,-2
O=S(=O)(NCc1csc(-c2cccnc2)n1)c1ccc2c(c1)OCCO2,0,72*,-12,-18,-1,-11
N#CC1=C(N)NC(SCc2ccc(F)cc2)=C(C#N)C12CCCCC2,29,66,27,54*,41,5
C/C(=N\NC(=O)c1ccccc1)c1ccc(N2CCOCC2)cc1,-1,15,5,4,-3,6
S=C(NCCC(c1ccccc1)c1ccccc1)Nc1ccc(Cl)cc1,10,17,-15,33,16,16
O=C(Nc1ccc(S(=O)(=O)Nc2ncccn2)cc1)c1ccccc1NS(=O)(=O)c1ccc(F)cc1,2,10,3,-4,-6,5
COc1ccc(-c2cc(-c3nnc(COC(=O)C4CC4)o3)c3ccccc3n2)cc1OC,9,19,-2,52*,-13,-8
COc1ccc(NC(=O)C2C3C=CC4(O3)C2C(=O)N(CCCN2CCCC(C)C2)C4C(=O)NC2CCCCC2)cc1 (stereo unspecified),3,0,-13,6,-8,-7
COC(=O)c1c(C)[nH]c(C)c1C(=O)c1ccccc1Cc1ccccc1,13,47*,-12,0,-10,nt
NC(=O)c1c(NC(=O)c2ccccc2F)sc2c1CCCC2,-1,74*,-12,-4,-17,3
SMILES,TAAR1 ag,OX1R antag-1,CHO parental Ca,TAAR1 antag,OX1R antag-2,GPR7 antag
Cc1cc(OCC(=O)NCc2ccncc2)ccc1Cl,7,0,-8,1,-7,-3
COc1ccc(/C=C2\Sc3ccc(C(=O)N4CCN(Cc5ccccc5)CC4)cc3N(C)C2=O)cc1OC,4,17,-1,59*,3,20
COc1cccc(CC(=O)OCC(=O)Nc2nnc(-c3ccccc3)o2)c1,0,-2,-12,-6,0,nt
Clc1ccc(CSc2nncn2-c2ccc3c(c2)OCCO3)cc1,8,13,-11,-22,-2,19*
CN1CCN(C2=C(Cl)C(=O)c3ccccc3C2=O)CC1,4,nt,nt,18,nt,nt
CN1C(=O)c2cccc3c(S(=O)(=O)Nc4ccccn4)ccc1c23,6,68*,-14,-13,-25,7
CCN(C(=O)Cc1c(C(=O)O)[nH]c2ccccc12)c1cc(OC)ccc1OC,11,36,-7,9,-16,6
O=C(Nc1ccc2oc(-c3ccccc3)nc2c1)c1ccncc1,10,18,-2,1,-9,7
CCOc1cc(N2CCOCC2)c(OCC)cc1NC(=O)c1cc(S(=O)(=O)N2CCOCC2)ccc1F,2,3,-22,-10,-11,nt
Cc1nc(Nc2ccc(C(=O)O)cc2)nc(Nc2ccc(C(=O)O)cc2)c1[N+](=O)[O-],10,42*,1,3,-2,-11
CC(C)Cc1nnc(NC(=O)CCC(=O)N2CC(C)CC(C)C2)s1 (stereo unspecified),3,0,-13,-20,-5,-11
CC(=O)NNC(=O)CN1C(=O)/C(=C/c2ccccc2)SC1=S,4,51,-13,-27,-18,21*
Cc1cc(C(C)(C)C)oc1C(=O)N(CC(=O)NC1CCCC1)c1c(C)cccc1C,12,77*,46*,30,42*,17
C[C@@H](C(=O)NCc1c(F)cccc1Cl)N1C(=O)N2CCc3c([nH]c4ccccc34)[C@@]2(C)C1=O,-1,67*,-7,26,22,7
CC(OC(=O)c1cccc(-n2cnnn2)c1)C(=O)Nc1ccc(N(C)C)cc1 (stereo unspecified),3,14,-10,-16,0,nt
COc1ccc(C(C(=O)NC2CCCCC2)N(C(=O)c2ccco2)c2ccccc2C(C)=O)cc1OC (stereo unspecified),0,11,-18,2,-37,9
O=S(=O)(/N=S1\CC=CCN1S(=O)(=O)c1ccccc1)c1ccccc1 (stereo unspecified),67*,nt,nt,-8,nt,nt
COC(=O)C1=C(C)N(Cc2cccc(C(F)(F)F)c2)C(=NCc2cccc(C(F)(F)F)c2)NC1c1ccc(Cl)cc1 (stereo unspecified),11,nt,nt,6,nt,nt
O=C(NCCc1c[nH]c2ccccc12)c1ccc(-n2cnnn2)cc1,5,27,5,4,-8,3
CN(C)c1ccc(NC(=O)/C=C/c2c(Cl)cccc2Cl)cc1,2,72*,-4,-17,9,5
Cc1ccc(NC(=O)CC(C)c2ccccc2)cc1S(=O)(=O)N1CCOCC1 (stereo unspecified),6,37*,-12,-3,4,nt

# From PubChem
